Experimental data as given in ChEMBL document CHEMBL4689842, “EUbOPEN Chemogenomics Library wave 1” (2021).

Test system: HEK-293T
Assay: Multiplex assay against HEK293T;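 as to Population Tubulin-Different-Phenotype (%): share of the cells with healthy nuclei that show this phenotype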
Assay type: toxicity, cell-based
Details: human
How it was run: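 Values for tubulin, mitochondrial-mass and membrane-permeability phenotypes are per cents of cells with healthy nuclei. These cells were identified by CellPathfinder machine-learning gating of live cells that had been stained at seeding with Hoechst33342, BioTracker Green Microtubule Cytoskeleton Dye, MitoTracker Red and Annexin V Alexa Fluor 680 and imaged on a CQ1 microscope at 37°C and 5% CO2 after compound addition. The gating first set Hoechst high-intensity objects apart from normal cells, then split normal cells into healthy, pyknosed or fragmented nuclei, and pyknosed cells into mitotic or apoptotic.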

[1] = 12 h, 1 µM, compound concentration 1 uM, replicate 1
[2] = 12 h, 1 µM, compound concentration 1 uM, replicate 2
[3] = 12 h, 10 µM, compound concentration 10 uM, replicate 1
[4] = 12 h, 10 µM, compound concentration 10 uM, replicate 2
[5] = 24 h, 1 µM, compound concentration 1 uM, replicate 1
[6] = 24 h, 1 µM, compound concentration 1 uM, replicate 2
[7] = 24 h, 10 µM, compound concentration 10 uM, replicate 1
[8] = 24 h, 10 µM, compound concentration 10 uM, replicate 2

COc1cc2c(Nc3ccc(NC(=O)c4ccccc4)cc3)ncnc2cc1OCCCN1CCOCC1
Population Apoptotic (%) [1]: 25%
Population Fragmented Nuclei (%) [1]: 13%
Population Healthy Nuclei (%) [1]: 42%
Population Hoechst High Intensity Objects (%) [1]: 18%
Population Membrane Permeable-Phenotype (%) [1]: 29%
Population Mitochondria Different-Phenotype (%) [1]: 17%
Population Mitotic Cells (%) [1]: 74%
Population Normal (%) [1]: 81%
Population Pyknosed Nuclei (%) [1]: 43%
Population Tubulin-Different-Phenotype (%) [1]: 81%
Total Cell Count [1]: 532
Population Apoptotic (%) [2]: 26%
Population Fragmented Nuclei (%) [2]: 3%
Population Healthy Nuclei (%) [2]: 84%
Population Hoechst High Intensity Objects (%) [2]: 6%
Population Membrane Permeable-Phenotype (%) [2]: 15%
Population Mitochondria Different-Phenotype (%) [2]: 39%
Population Mitotic Cells (%) [2]: 73%
Population Normal (%) [2]: 93%
Population Pyknosed Nuclei (%) [2]: 12%
Population Tubulin-Different-Phenotype (%) [2]: 96%
Total Cell Count [2]: 927
Population Apoptotic (%) [3]: 17%
Population Fragmented Nuclei (%) [3]: 17%
Population Healthy Nuclei (%) [3]: 59%
Population Hoechst High Intensity Objects (%) [3]: 11%
Population Membrane Permeable-Phenotype (%) [3]: 3%
Population Mitochondria Different-Phenotype (%) [3]: 9%
Population Mitotic Cells (%) [3]: 82%
Population Normal (%) [3]: 88%
Population Pyknosed Nuclei (%) [3]: 22%
Population Tubulin-Different-Phenotype (%) [3]: 9%
Total Cell Count [3]: 626
Population Apoptotic (%) [4]: 6%
Population Fragmented Nuclei (%) [4]: 3%
Population Healthy Nuclei (%) [4]: 89%
Population Hoechst High Intensity Objects (%) [4]: 2%
Population Membrane Permeable-Phenotype (%) [4]: 2%
Population Mitochondria Different-Phenotype (%) [4]: 12%
Population Mitotic Cells (%) [4]: 93%
Population Normal (%) [4]: 97%
Population Pyknosed Nuclei (%) [4]: 6%
Population Tubulin-Different-Phenotype (%) [4]: 13%
Total Cell Count [4]: 1320
Population Apoptotic (%) [5]: 29%
Population Fragmented Nuclei (%) [5]: 14%
Population Healthy Nuclei (%) [5]: 58%
Population Hoechst High Intensity Objects (%) [5]: 21%
Population Membrane Permeable-Phenotype (%) [5]: 20%
Population Mitochondria Different-Phenotype (%) [5]: 22%
Population Mitotic Cells (%) [5]: 70%
Population Normal (%) [5]: 78%
Population Pyknosed Nuclei (%) [5]: 26%
Population Tubulin-Different-Phenotype (%) [5]: 89%
Total Cell Count [5]: 523
Population Apoptotic (%) [6]: 2%
Population Fragmented Nuclei (%) [6]: 5%
Population Healthy Nuclei (%) [6]: 87%
Population Hoechst High Intensity Objects (%) [6]: 6%
Population Membrane Permeable-Phenotype (%) [6]: 22%
Population Mitochondria Different-Phenotype (%) [6]: 25%
Population Mitotic Cells (%) [6]: 97%
Population Normal (%) [6]: 93%
Population Pyknosed Nuclei (%) [6]: 7%
Population Tubulin-Different-Phenotype (%) [6]: 97%
Total Cell Count [6]: 1034
Population Apoptotic (%) [7]: 9%
Population Fragmented Nuclei (%) [7]: 12%
Population Healthy Nuclei (%) [7]: 75%
Population Hoechst High Intensity Objects (%) [7]: 9%
Population Membrane Permeable-Phenotype (%) [7]: 11%
Population Mitochondria Different-Phenotype (%) [7]: 5%
Population Mitotic Cells (%) [7]: 90%
Population Normal (%) [7]: 90%
Population Pyknosed Nuclei (%) [7]: 11%
Population Tubulin-Different-Phenotype (%) [7]: 13%
Total Cell Count [7]: 622
Population Apoptotic (%) [8]: 4%
Population Fragmented Nuclei (%) [8]: 14%
Population Healthy Nuclei (%) [8]: 79%
Population Hoechst High Intensity Objects (%) [8]: 4%
Population Membrane Permeable-Phenotype (%) [8]: 5%
Population Mitochondria Different-Phenotype (%) [8]: 3%
Population Mitotic Cells (%) [8]: 95%
Population Normal (%) [8]: 95%
Population Pyknosed Nuclei (%) [8]: 5%
Population Tubulin-Different-Phenotype (%) [8]: 15%
Total Cell Count [8]: 1748

c1ccc2oc(-c3csc(C4CCN(Cc5nc6ncccc6[nH]5)CC4)n3)cc2c1
Population Apoptotic (%) [1]: 23%
Population Fragmented Nuclei (%) [1]: 23%
Population Healthy Nuclei (%) [1]: 39%
Population Hoechst High Intensity Objects (%) [1]: 19%
Population Membrane Permeable-Phenotype (%) [1]: 5%
Population Mitochondria Different-Phenotype (%) [1]: 5%
Population Mitotic Cells (%) [1]: 76%
Population Normal (%) [1]: 80%
Population Pyknosed Nuclei (%) [1]: 37%
Population Tubulin-Different-Phenotype (%) [1]: 7%
Total Cell Count [1]: 599
Population Apoptotic (%) [2]: 13%
Population Fragmented Nuclei (%) [2]: 4%
Population Healthy Nuclei (%) [2]: 83%
Population Hoechst High Intensity Objects (%) [2]: 4%
Population Membrane Permeable-Phenotype (%) [2]: 1%
Population Mitochondria Different-Phenotype (%) [2]: 21%
Population Mitotic Cells (%) [2]: 86%
Population Normal (%) [2]: 95%
Population Pyknosed Nuclei (%) [2]: 11%
Population Tubulin-Different-Phenotype (%) [2]: 13%
Total Cell Count [2]: 1174
Population Apoptotic (%) [3]: 17%
Population Fragmented Nuclei (%) [3]: 18%
Population Healthy Nuclei (%) [3]: 54%
Population Hoechst High Intensity Objects (%) [3]: 14%
Population Membrane Permeable-Phenotype (%) [3]: 5%
Population Mitochondria Different-Phenotype (%) [3]: 5%
Population Mitotic Cells (%) [3]: 82%
Population Normal (%) [3]: 85%
Population Pyknosed Nuclei (%) [3]: 26%
Population Tubulin-Different-Phenotype (%) [3]: 4%
Total Cell Count [3]: 511
Population Apoptotic (%) [4]: 12%
Population Fragmented Nuclei (%) [4]: 6%
Population Healthy Nuclei (%) [4]: 86%
Population Hoechst High Intensity Objects (%) [4]: 3%
Population Membrane Permeable-Phenotype (%) [4]: 2%
Population Mitochondria Different-Phenotype (%) [4]: 10%
Population Mitotic Cells (%) [4]: 87%
Population Normal (%) [4]: 96%
Population Pyknosed Nuclei (%) [4]: 7%
Total Cell Count [4]: 1122
Population Apoptotic (%) [5]: 20%
Population Fragmented Nuclei (%) [5]: 21%
Population Healthy Nuclei (%) [5]: 50%
Population Hoechst High Intensity Objects (%) [5]: 15%
Population Membrane Permeable-Phenotype (%) [5]: 8%
Population Mitochondria Different-Phenotype (%) [5]: 10%
Population Mitotic Cells (%) [5]: 79%
Population Normal (%) [5]: 84%
Population Pyknosed Nuclei (%) [5]: 28%
Population Tubulin-Different-Phenotype (%) [5]: 13%
Total Cell Count [5]: 538
Population Apoptotic (%) [6]: 15%
Population Fragmented Nuclei (%) [6]: 5%
Population Healthy Nuclei (%) [6]: 86%
Population Hoechst High Intensity Objects (%) [6]: 6%
Population Membrane Permeable-Phenotype (%) [6]: 4%
Population Mitochondria Different-Phenotype (%) [6]: 12%
Population Mitotic Cells (%) [6]: 84%
Population Normal (%) [6]: 93%
Population Pyknosed Nuclei (%) [6]: 7%
Population Tubulin-Different-Phenotype (%) [6]: 30%
Total Cell Count [6]: 1346
Population Apoptotic (%) [7]: 16%
Population Fragmented Nuclei (%) [7]: 20%
Population Healthy Nuclei (%) [7]: 60%
Population Hoechst High Intensity Objects (%) [7]: 15%
Population Membrane Permeable-Phenotype (%) [7]: 7%
Population Mitochondria Different-Phenotype (%) [7]: 5%
Population Mitotic Cells (%) [7]: 83%
Population Normal (%) [7]: 84%
Population Pyknosed Nuclei (%) [7]: 19%
Population Tubulin-Different-Phenotype (%) [7]: 7%
Total Cell Count [7]: 500
Population Apoptotic (%) [8]: 5%
Population Fragmented Nuclei (%) [8]: 11%
Population Healthy Nuclei (%) [8]: 84%
Population Hoechst High Intensity Objects (%) [8]: 3%
Population Membrane Permeable-Phenotype (%) [8]: 6%
Population Mitochondria Different-Phenotype (%) [8]: 2%
Population Mitotic Cells (%) [8]: 95%
Population Normal (%) [8]: 96%
Population Pyknosed Nuclei (%) [8]: 3%
Population Tubulin-Different-Phenotype (%) [8]: 9%
Total Cell Count [8]: 1653
